Compound activity from PubChem.
HIV Env fusion: HIV envelope-mediated fusion inhibition. HeLa-JRFL Env/CEM21 cell fusion, luciferase. inhibition, % at 12.3 µM. 360,000 compounds, 1.1% hits. AID 651610;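 active means mean replicate inhibition score of at least 50 and every replicate individually at or above 50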
Arrestin-AP2 inh: human beta-arrestin and AP2 interaction inhibition; FITC-arrestin peptide / GST-AP2 beads, flow cytometry; AP2 beta2 appendage carries R879A mutation; inhibition, % at 10 µM; 340,000 compounds, 0.31% hits;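 active means inhibition above a set limit, near 3 SD of compounds lacking own fluorescence, cut at about 54% in these data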
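System: GST-tagged AP2 beta2-adaptin appendage (R879A) on 4 µm glutathione beads / Reagent: FITC-arrestin peptide, 50 nM / Detection: HyperCyt-sampled flow cytometry, FL1 channel, ex 488/em 535 nm / Timing: 12 min plus 1 h, RT / Buffer or medium: PBS plus Tween 20 (0.05%) and BSA (0.1%)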
PfHsp90 set2: reduces growth (ATP signal) of yeast expressing P. falciparum Hsp90. AID 504621. S. cerevisiae expressing PfHsp90, BacTiter-Glo ATP, 48 h; yeast lacking PDR1 and PDR3 efflux regulators. inhibition, % at 9.4 µM. 310,000 compounds, 0.32% hits;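 active means every replicate shows inhibition above about 80%, whatever the replicate mean, limit read from the data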
Glyco luc inh: blocks N-linked glycosylation in D54 reporter cells; D54 ERlucT glycosylation luciferase reporter, 24 h; percent of 100 nM tunicamycin response; reporter increase, % at 12.5 µM; 360,000 compounds, 0.23% hits;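 active means mean luciferase reporter signal, scaled so untreated is 0 and the glycosylation-blocking control 100, at or above a set limit in every replicate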;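 further: luciferase carries N-glycosylation sites so blocking glycosylation raises the light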
Rtt109 HAT inh: blocks Candida albicans Rtt109/Vps75 acetyltransferase activity; 330,000 compounds, 0.16% hits; purified Rtt109/Vps75, ThioGlo CoA-SH fluorescence, 4 h; Q5AAJ8; inhibition, % at 34.9 µM; AID 540336;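 active means inhibition of at least 50% in every replicate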
Target sequence (Q5AAJ8 whole entry, looked up): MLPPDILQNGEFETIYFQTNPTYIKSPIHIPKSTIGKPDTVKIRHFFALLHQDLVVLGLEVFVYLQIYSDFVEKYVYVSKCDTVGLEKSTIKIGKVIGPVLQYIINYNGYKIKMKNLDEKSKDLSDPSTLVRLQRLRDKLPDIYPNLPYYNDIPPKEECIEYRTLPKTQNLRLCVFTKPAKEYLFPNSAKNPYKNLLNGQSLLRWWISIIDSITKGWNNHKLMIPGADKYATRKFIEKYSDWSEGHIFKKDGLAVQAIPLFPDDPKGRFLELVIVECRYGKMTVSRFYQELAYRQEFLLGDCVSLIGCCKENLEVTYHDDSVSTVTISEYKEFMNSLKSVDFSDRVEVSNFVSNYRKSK
PAX8 inh HTS: lowers PAX8-driven luciferase in RMG-I cells; RMG-I TPO-luciferase reporter, SteadyGlo, 24 h; AID 652154; 360,000 compounds, 1.2% hits; inhibition, % at 12.6 µM;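 active means mean replicate inhibition at least 60% with every replicate also reaching 60%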;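 further: luciferase light reporting Pax8 driven TPO promoter activity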
A number is an active result; [ ] = remark or other dose. This is a sample that favours compounds with a hit; in the whole collection about 2.3% have one here.

Screening CCCCCCCCCCCCCCCCCCNc1ccn(C2OC(COP(=O)(O)OCC3OC(n4cc(F)c(=O)[nH]c4=O)CC3O)C(O)C2O)c(=O)n1 (centres undefined) returned HIV Env fusion inactive, Arrestin-AP2 inh inactive, PfHsp90 set2 inactive, Glyco luc inh 34.9, Rtt109 HAT inh inactive and PAX8 inh HTS inactive.
`COc1cc(C(=O)O[C@H]2C/C(C)=C/CC[C@]3(C)O[C@@H]3C(O)C2C(C)C)cc(OC)c1OC` (some centres undefined) gave HIV Env fusion inactive, Arrestin-AP2 inh inactive, PfHsp90 set2 inactive, Glyco luc inh inactive, Rtt109 HAT inh inactive and PAX8 inh HTS inactive.
For c1ccc2c(NCC3CCCO3)nc(N3CCCCC3)nc2c1 (centres undefined) the results were HIV Env fusion inactive, Arrestin-AP2 inh inactive, PfHsp90 set2 inactive, Glyco luc inh inactive, Rtt109 HAT inh inactive and PAX8 inh HTS 63.
CCN1c2ccccc2-c2nc3ccccc3n2C1c1ccco1 (centres undefined) was read as HIV Env fusion 55, Arrestin-AP2 inh inactive, PfHsp90 set2 inactive, Glyco luc inh inactive and Rtt109 HAT inh inactive.
NC(=O)c1sc2nc3c(c(-c4ccco4)c2c1N)CCCC3 was read as HIV Env fusion 57.0, Arrestin-AP2 inh inactive, PfHsp90 set2 inactive, Glyco luc inh inactive, Rtt109 HAT inh inactive and PAX8 inh HTS inactive.
For COc1ccc(S(=O)(=O)Nc2ccc3c(c2)C(=O)N([C@@H](C)CO)C[C@H](C)[C@H](CN(C)C(=O)NC(C)C)OCCCC[C@@H](C)O3)cc1 the results were HIV Env fusion 67.5[16.7 µM] and PAX8 inh HTS inactive.
`CCC(=O)Nc1ccc2c(c1)C(=O)N(C)C[C@@H](OC)[C@@H](C)CN(C(=O)c1ccccn1)[C@@H](C)CO2` gave PAX8 inh HTS inactive.
Screening Cc1ccccc1-c1ccc2c(c1)O[C@@H](CN(C)CC1CC1)[C@@H](C)CN([C@@H](C)CO)S2(=O)=O returned HIV Env fusion inactive.
`CCOc1c(C)cnc2c1c(=O)n(Cc1cccc(Cl)c1)c(=O)n2C` gave HIV Env fusion inactive, Arrestin-AP2 inh inactive, PfHsp90 set2 inactive, Glyco luc inh inactive, Rtt109 HAT inh inactive and PAX8 inh HTS inactive.
`COc1ccc2c3c(n(C)c2c1)[C@H](CO)N(Cc1ccncc1)CC31CN(C(=O)C2CC2)C1` gave PAX8 inh HTS inactive.
C[C@H]1CN([C@@H](C)CO)C(=O)Cc2cc(NS(=O)(=O)c3ccc(Cl)cc3)ccc2O[C@H]1CN(C)Cc1ccncc1 was read as PAX8 inh HTS inactive.
Oc1ccc(Cl)cc1CNc1cnc2ccccc2c1 was read as HIV Env fusion inactive, Arrestin-AP2 inh inactive, PfHsp90 set2 inactive, Glyco luc inh inactive, Rtt109 HAT inh inactive and PAX8 inh HTS inactive.
C[C@H]1CN([C@@H](C)CO)C(=O)Cc2cc(NC(=O)NC3CCCCC3)ccc2O[C@H]1CN(C)S(=O)(=O)c1ccc(Cl)cc1 was read as HIV Env fusion inactive and PAX8 inh HTS 78.7.
Screening COc1ccccc1NS(=O)(=O)c1cc(C(=O)N2CC(C)CC(C)C2)ccc1C (centres undefined) returned HIV Env fusion inactive, Arrestin-AP2 inh inactive, PfHsp90 set2 102, Glyco luc inh inactive and Rtt109 HAT inh inactive.
Screening COc1cccc(S(=O)(=O)Nc2ccc3c(c2)[C@@H]2C[C@H](CC(=O)NCc4ccc(Cl)cc4)O[C@H](CO)[C@@H]2O3)c1 returned HIV Env fusion inactive and PAX8 inh HTS inactive.
For Cc1cccc(NC(=O)c2cc(S(=O)(=O)N3CCOCC3)cn2C)c1C the results were HIV Env fusion inactive, Arrestin-AP2 inh inactive, PfHsp90 set2 inactive, Glyco luc inh inactive, Rtt109 HAT inh inactive and PAX8 inh HTS inactive.
Screening Cc1ccc(C(=O)O/N=C(\N)c2ccccn2)cc1 returned HIV Env fusion 62, Arrestin-AP2 inh inactive, PfHsp90 set2 inactive, Glyco luc inh inactive, Rtt109 HAT inh inactive and PAX8 inh HTS 105.
C[C@H]1CN([C@@H](C)CO)C(=O)CCCn2cc(nn2)CO[C@H]1CN(C)Cc1cccc(C(F)(F)F)c1 was read as HIV Env fusion inactive.
Screening CCOC(=O)N1CCN(Cc2ccc(O)c3ncccc23)CC1 returned HIV Env fusion inactive and PAX8 inh HTS inactive.
`CN1C(=O)c2cc(NC(=O)c3cccs3)ccc2OC[C@H]2O[C@@H](CC(=O)N3CCCCC3)CC[C@H]21` gave HIV Env fusion inactive and PAX8 inh HTS inactive.
Screening CC1C(=O)N(Cc2cn(CCC3OCCCO3)nn2)CCS(=O)(=O)N1Cc1ccc(-c2ccc(Cl)c(Cl)c2)cc1 (centres undefined) returned HIV Env fusion 64, Glyco luc inh inactive and PAX8 inh HTS inactive.
`Cc1noc(C)c1S(=O)(=O)Nc1ccc2c(c1)C(=O)N([C@@H](C)CO)C[C@@H](C)[C@H](CN(C)C(=O)C1CCCCC1)OCCCC[C@H](C)O2` gave HIV Env fusion inactive and PAX8 inh HTS inactive.
`COc1ccc([C@@H]2[C@@H]3C(=O)N(C(C)(C)C)C(=O)[C@@H]3[C@]3(Cc4ccc(Cl)cc4)C(=O)N(c4cccc(F)c4)C(=O)N23)cc1` gave HIV Env fusion 107, Arrestin-AP2 inh inactive, PfHsp90 set2 inactive, Glyco luc inh inactive, Rtt109 HAT inh inactive and PAX8 inh HTS inactive.
N#Cc1ccc(-c2ccc(OCC(=O)Nc3cccnc3)cc2)cc1 was read as HIV Env fusion 59, Arrestin-AP2 inh inactive, PfHsp90 set2 inactive, Glyco luc inh inactive, Rtt109 HAT inh inactive and PAX8 inh HTS inactive.
`C[C@@H]1CN([C@H](C)CO)S(=O)(=O)c2ccc(C#Cc3ccncc3)cc2O[C@H]1CN(C)C(=O)Nc1ccc2c(c1)OCO2` gave PAX8 inh HTS 91.
For CCN1/C(=C/c2sc(-c3ccccc3C)c[n+]2C)Sc2ccccc21 the results were HIV Env fusion inactive, Arrestin-AP2 inh inactive, PfHsp90 set2 inactive, Glyco luc inh 36, Rtt109 HAT inh inactive and PAX8 inh HTS 98.
Screening O=C(C1CCC1)N1CC(=O)N2[C@H](CO)[C@H](c3ccc(C#Cc4cccc(F)c4)cc3)[C@@H]2C1 returned PAX8 inh HTS inactive.
For O=C(Nc1cccc(Cl)c1)Nc1cc(S(=O)(=O)N2CCCCC2)ccc1Cl the results were HIV Env fusion inactive, Arrestin-AP2 inh inactive, PfHsp90 set2 inactive, Glyco luc inh inactive, Rtt109 HAT inh inactive and PAX8 inh HTS 75.
Screening C[C@@H]1CN([C@@H](C)CO)C(=O)Cc2cc(NC(=O)Nc3ccccc3)ccc2O[C@H]1CN(C)Cc1ccc(Oc2ccccc2)cc1 returned HIV Env fusion inactive and PAX8 inh HTS 82.
Screening C[C@@H]1CN([C@H](C)CO)C(=O)Cc2cc(NC(=O)c3ccncc3)ccc2O[C@H]1CN(C)S(=O)(=O)c1ccc(Cl)cc1 returned PAX8 inh HTS inactive.
For COc1ccccc1/C=N/NC(=O)c1ccc(-c2ccccc2)cc1 the results were HIV Env fusion inactive, Arrestin-AP2 inh inactive, PfHsp90 set2 inactive, Glyco luc inh inactive, Rtt109 HAT inh inactive and PAX8 inh HTS inactive.
